Laboratory results published in ChEMBL document CHEMBL1145962, “Structure-based de novo design, synthesis, and biological evaluation of non-azole inhibitors specific for lanosterol 14alpha-demethylase of fungi” (2003).
In brackets after ≈: the same amount, converted by molar mass.

Experiments:
Format in all cases: functional
Microsporum canis = experiment: In vitro antifungal activity against Microsporum canis
Method in brief: (§1)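 Dermatophytes tested by NCCLS serial dilution in 96-well plates, in RPMI 1640 with 0.165 M MOPS. Compounds were prepared in DMSO and diluted in medium. Incubation was at 28 °C with reading at 7 days. MIC is the lowest concentration giving turbidity at ≤80% inhibition of control growth.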

Aspergillus fumigatus = experiment: In vitro antifungal activity against Aspergillus fumigatus
Method in brief: (§2)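 Filamentous fungi were tested by NCCLS microdilution in RPMI 1640 buffered with 0.165 M MOPS. DMSO-dissolved compounds were serially diluted in medium. MIC was read at 7 days as the lowest concentration with turbidity at ≤80% inhibition versus the drug-free control.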

Fonsecaea pedrosoi = experiment: In vitro antifungal activity against Fonsecaea pedrosoi; method in brief: as §2
Candida albicans = experiment: In vitro antifungal activity against Candida albicans
Method in brief: (§3)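 NCCLS broth serial dilution in 96-well plates with RPMI 1640 buffered with 0.165 M MOPS. Compounds were dissolved in DMSO and diluted in medium. Yeasts were incubated at 35 °C and read at 24 h. MIC is the lowest concentration giving turbidity at ≤80% inhibition versus the growth control.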

Candida parapsilosis = experiment: In vitro antifungal activity against Candida parapsilosis; details: Lodderomyces parapsilosis; method in brief: as §3
Sporothrix schenckii = experiment: In vitro antifungal activity against Sporothrix schenck ii; method in brief: as §2
Cryptococcus neoformans = experiment: In vitro antifungal activity against Cryptococcus neoformans
Method in brief: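 Microdilution MIC per NCCLS in MOPS (0.165 M)-buffered RPMI 1640. DMSO solutions were serially diluted in growth medium. Incubated at 35 °C as a yeast, with growth read at 72 h.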

Trichophyton rubrum = experiment: In vitro antifungal activity against Trichophyton rubrum; method in brief: as §1

Row | Compound | MIC (Microsporum canis) [µg/mL] | MIC (Aspergillus fumigatus) [µg/mL] | MIC (Fonsecaea pedrosoi) [µg/mL] | MIC (Candida albicans) [µg/mL] | MIC (Candida parapsilosis) [µg/mL] | MIC (Sporothrix schenckii) [µg/mL] | MIC (Cryptococcus neoformans) [µg/mL] | MIC (Trichophyton rubrum) [µg/mL]
1 | CCCCCCCC1(C)C/C(=N/O)c2ccc(O)cc2O1 (stereo not drawn) | 0.625 (≈ 2.14 µM) | 10 (≈ 34.3 µM) | 40 (≈ 137 µM) | 40 (≈ 137 µM) | 20 (≈ 68.6 µM) | 10 (≈ 34.3 µM) | 20 (≈ 68.6 µM) | 2.5 (≈ 8.58 µM)
2 | CCCCCC1(C)CC(=O)c2ccc(OC)cc2O1 (stereo not drawn) | 80 (≈ 305 µM) | 160 (≈ 610 µM) | > 320 | > 320 | > 320 | > 320 | > 320 | > 320
3 | CCCCCCCC1(C)CC(=O)c2ccc(OC)cc2O1 (stereo not drawn) | 40 (≈ 138 µM) | > 320 | > 320 | > 320 | 320 (≈ 1100 µM) | 40 (≈ 138 µM) | > 320 | 320 (≈ 1100 µM)
4 | CCCCCC1(C)CC(O)c2ccc(O)cc2O1 (stereo not drawn) | 10 (≈ 39.9 µM) | 80 (≈ 320 µM) | 40 (≈ 160 µM) | 160 (≈ 639 µM) | 40 (≈ 160 µM) | 20 (≈ 79.9 µM) | 80 (≈ 320 µM) | 20 (≈ 79.9 µM)
5 | COc1ccc2c(c1)OC(C)(CCC=C(C)C)C=C2 (stereo not drawn) | 80 (≈ 310 µM) | > 320 | > 320 | > 320 | > 320 | 320 (≈ 1240 µM) | > 320 | 40 (≈ 155 µM)
6 | COc1ccc2c(c1)OC(C)(CCC=C(C)C)CC2O (stereo not drawn) | 160 (≈ 579 µM) | 160 (≈ 579 µM) | 320 (≈ 1160 µM) | > 320 | 160 (≈ 579 µM) | 320 (≈ 1160 µM) | 160 (≈ 579 µM) | 160 (≈ 579 µM)
7 | CCCCCC1(C)CC(=O)c2ccc(O)cc2O1 (stereo not drawn) | 40 (≈ 161 µM) | 160 (≈ 644 µM) | 80 (≈ 322 µM) | 320 (≈ 1290 µM) | 160 (≈ 644 µM) | 80 (≈ 322 µM) | 160 (≈ 644 µM) | 20 (≈ 80.5 µM)
8 | CC(C)=CCCC1(C)C/C(=N/O)c2ccc(O)cc2O1 (stereo not drawn) | 2.5 (≈ 9.08 µM) | 40 (≈ 145 µM) | 20 (≈ 72.6 µM) | 80 (≈ 291 µM) | 40 (≈ 145 µM) | 40 (≈ 145 µM) | 40 (≈ 145 µM) | 5 (≈ 18.2 µM)
9 | CCCCCC1(C)CC(O)c2ccc(OC)cc2O1 (stereo not drawn) | 20 (≈ 75.7 µM) | 80 (≈ 303 µM) | > 320 | 320 (≈ 1210 µM) | 160 (≈ 605 µM) | > 320 | 160 (≈ 605 µM) | 20 (≈ 75.7 µM)
10 | CCCCCCCC1(C)C=Cc2ccc(OC)cc2O1 (stereo not drawn) | 320 (≈ 1170 µM) | > 320 | > 320 | > 320 | > 320 | > 320 | > 320 | > 320
11 | CCCCCCCC1(C)CC(=O)c2ccc(O)cc2O1 (stereo not drawn) | 80 (≈ 289 µM) | 160 (≈ 579 µM) | 80 (≈ 289 µM) | 160 (≈ 579 µM) | 160 (≈ 579 µM) | 40 (≈ 145 µM) | 80 (≈ 289 µM) | 40 (≈ 145 µM)
12 | CCCCCCCCCC1(C)CC(=O)c2ccc(O)cc2O1 (stereo not drawn) | 80 (≈ 263 µM) | 80 (≈ 263 µM) | > 320 | > 320 | > 320 | > 320 | > 320 | > 320
13 | CCCCCC1(C)C=Cc2ccc(OC)cc2O1 (stereo not drawn) | 320 (≈ 1300 µM) | > 320 | > 320 | > 320 | > 320 | > 320 | 320 (≈ 1300 µM) | > 320
14 | CC(C)CC1(C)CC(=O)c2ccc(O)cc2O1 (stereo not drawn) | 40 (≈ 171 µM) | 160 (≈ 683 µM) | 160 (≈ 683 µM) | > 320 | 320 (≈ 1370 µM) | 320 (≈ 1370 µM) | 320 (≈ 1370 µM) | 160 (≈ 683 µM)
15 | CC(C)=CCCC1(C)CC(=O)c2ccc(O)cc2O1 (stereo not drawn) | 40 (≈ 154 µM) | 80 (≈ 307 µM) | 160 (≈ 615 µM) | 160 (≈ 615 µM) | 80 (≈ 307 µM) | 160 (≈ 615 µM) | 160 (≈ 615 µM) | 80 (≈ 307 µM)
16 | CC(C)=CCCC1(C)CC(O)c2ccc(O)cc2O1 (stereo not drawn) | 10 (≈ 38.1 µM) | 160 (≈ 610 µM) | 160 (≈ 610 µM) | 80 (≈ 305 µM) | 80 (≈ 305 µM) | 80 (≈ 305 µM) | 160 (≈ 610 µM) | 80 (≈ 305 µM)
17 | CCCCCCCC1(C)CC(O)c2ccc(OC)cc2O1 (stereo not drawn) | 80 (≈ 274 µM) | 80 (≈ 274 µM) | 160 (≈ 547 µM) | 320 (≈ 1090 µM) | 160 (≈ 547 µM) | 40 (≈ 137 µM) | 80 (≈ 274 µM) | 80 (≈ 274 µM)
18 | CCCCCCCC1(C)CC(O)c2ccc(O)cc2O1 (stereo not drawn) | 2.5 (≈ 8.98 µM) | 80 (≈ 287 µM) | 80 (≈ 287 µM) | 40 (≈ 144 µM) | 20 (≈ 71.8 µM) | 40 (≈ 144 µM) | 40 (≈ 144 µM) | 20 (≈ 71.8 µM)
19 | OC(Cn1cncn1)(Cn1cncn1)c1ccc(F)cc1F [FLUCONAZOLE] | 0.5 (≈ 1.63 µM) | 16 (≈ 52.2 µM) | 64 (≈ 209 µM) | 4 (≈ 13.1 µM) | 8 (≈ 26.1 µM) | 0.25 (≈ 0.816 µM) | 32 (≈ 104 µM) | 0.5 (≈ 1.63 µM)
20 | COc1ccc2c(c1)OC(C)(CCC=C(C)C)CC2=O (stereo not drawn) | 80 (≈ 292 µM) | 160 (≈ 583 µM) | > 320 | > 320 | > 320 | 320 (≈ 1170 µM) | > 320 | > 320
21 | CCCCCC1(C)C/C(=N/O)c2ccc(O)cc2O1 (stereo not drawn) | 5 (≈ 19 µM) | 80 (≈ 304 µM) | 40 (≈ 152 µM) | 160 (≈ 608 µM) | 40 (≈ 152 µM) | 40 (≈ 152 µM) | 40 (≈ 152 µM) | 5 (≈ 19 µM)
